One assay addresses P2Y purinoceptor 6 (Homo sapiens, UniProt Q15077). Kind of assay: Agonist activity at P2Y6 receptor expressed in human 1321 cells at 100 uM by calcium mobilization assay. The class given is functional, cell-based. The method, boiled down: (§1)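 1321N1 human astrocytoma cells expressing the recombinant receptor were loaded with Fluo-3 AM (2.5 µM final) for 60 min at 25 °C. Assay buffer: KCl 10, NaCl 118, CaCl2 2.5, MgCl2 1, HEPES 20, glucose 10 mM, pH 7.4. Cells were washed and then stimulated with compound. Intracellular calcium was read as the change in fluorescence (FLIPR). Values are EC50 in µM. SR means 5–20% of maximal response at the top concentration, usually 100 µM. NR means no response.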
(In general: Calcium flux is commonly read through the fluorescence of an indicator in the cells.)

Assay [1] concerns the target P2Y purinoceptor 4 (Homo sapiens) (UniProt P51582). Kind of assay: Agonist activity at P2Y4 receptor expressed in human 1321 cells at 100 uM by calcium mobilization assay. The class given is functional, cell-based.
The target in the next assay is P2Y purinoceptor 1 (Homo sapiens, UniProt P47900). The assay can be described thus: Agonist activity at human recombinant P2Y1 receptor expressed in human 1321 cells at 100 uM by calcium mobilization assay. The class given is functional, cell-based. The method in brief:
as §1

Assay [2] deals with T1, P2Y purinoceptor 2 (Homo sapiens, UniProt P41231). The assay can be described thus: Agonist activity at P2Y2 receptor expressed in human 1321 cells at 100 uM by calcium mobilization assay. Type of assay: functional, cell-based. The method, boiled down:
as §1

Assay [3] addresses P2Y purinoceptor 12 (Homo sapiens) (UniProt Q9H244). The assay can be described thus: Antagonist activity at P2Y12 receptor assessed as inhibition of ADP-induced human platelet aggregation by washed platelet assay at 100 uM. Type of assay: functional. The method in brief: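 Blood from healthy volunteers was anticoagulated with ACD and spun at 180g for 15 min to give PRP. Platelets were washed three times in HEPES-buffered saline, pH 7.4, with 0.2% BSA and 5 µM PGI2, then resuspended with 0.25 U/mL apyrase. The suspension held 1 mg/mL fibrinogen at 37 °C, stirred at 1000 rpm. Compound (usually 1 nM–100 µM) was added for 2 min, then ADP at EC90 (usually 1–10 µM). Optical aggregation was recorded for 8 min. IC50 came from a four-parameter logistic fit.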

Assay [4] concerns the target T1, P2Y purinoceptor 2. The assay can be described thus: Agonist activity at P2Y2 receptor expressed in human 1321 cells by calcium mobilization assay. Type of assay: functional, cell-based.

We go through 22 compounds from ChEMBL document CHEMBL1141591, “Lipophilic modifications to dinucleoside polyphosphates and nucleotides that confer antagonist properties at the platelet P2Y12 receptor” (J Med Chem, 2008).

As usually defined, the EC50 is the concentration giving half of the maximal effect. In general, inhibition refers to the percentage by which the read-out fell short of the control.

Activity calls are given as the source filed them. The calls are words filed in the database; no cut-off is given here.

Sequence of P2Y purinoceptor 12 (Homo sapiens) (Q9H244 whole entry): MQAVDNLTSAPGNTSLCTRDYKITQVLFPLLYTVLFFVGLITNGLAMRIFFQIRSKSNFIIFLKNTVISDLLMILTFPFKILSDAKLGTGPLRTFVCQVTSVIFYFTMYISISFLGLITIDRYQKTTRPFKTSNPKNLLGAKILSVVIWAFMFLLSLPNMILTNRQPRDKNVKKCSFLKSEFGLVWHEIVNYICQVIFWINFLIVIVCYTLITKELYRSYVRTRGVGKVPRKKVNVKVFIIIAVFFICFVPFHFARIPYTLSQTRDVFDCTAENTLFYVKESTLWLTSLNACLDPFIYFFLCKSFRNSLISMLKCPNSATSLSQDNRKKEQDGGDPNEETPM
Sequence of P2Y purinoceptor 6 (Q15077 whole entry): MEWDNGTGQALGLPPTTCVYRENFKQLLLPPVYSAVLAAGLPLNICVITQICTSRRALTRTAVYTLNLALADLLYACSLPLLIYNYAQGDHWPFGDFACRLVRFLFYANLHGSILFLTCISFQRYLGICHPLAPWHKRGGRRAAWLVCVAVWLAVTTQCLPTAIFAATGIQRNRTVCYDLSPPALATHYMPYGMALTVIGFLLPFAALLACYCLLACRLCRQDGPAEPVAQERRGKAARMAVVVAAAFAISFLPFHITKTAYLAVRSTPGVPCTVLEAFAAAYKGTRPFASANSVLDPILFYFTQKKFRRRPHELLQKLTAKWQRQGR
T1 sequence (P41231 whole entry): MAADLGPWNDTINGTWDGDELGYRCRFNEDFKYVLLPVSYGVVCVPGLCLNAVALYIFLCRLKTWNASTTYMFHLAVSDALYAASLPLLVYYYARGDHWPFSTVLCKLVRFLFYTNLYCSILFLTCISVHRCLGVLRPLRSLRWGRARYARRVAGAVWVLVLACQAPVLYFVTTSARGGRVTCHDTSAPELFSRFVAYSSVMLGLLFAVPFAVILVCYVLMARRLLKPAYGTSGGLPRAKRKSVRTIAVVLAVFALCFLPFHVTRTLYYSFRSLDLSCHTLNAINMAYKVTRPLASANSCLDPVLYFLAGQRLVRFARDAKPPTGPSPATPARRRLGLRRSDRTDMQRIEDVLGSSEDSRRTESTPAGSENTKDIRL
Sequence of P2Y purinoceptor 1 (P47900 whole entry): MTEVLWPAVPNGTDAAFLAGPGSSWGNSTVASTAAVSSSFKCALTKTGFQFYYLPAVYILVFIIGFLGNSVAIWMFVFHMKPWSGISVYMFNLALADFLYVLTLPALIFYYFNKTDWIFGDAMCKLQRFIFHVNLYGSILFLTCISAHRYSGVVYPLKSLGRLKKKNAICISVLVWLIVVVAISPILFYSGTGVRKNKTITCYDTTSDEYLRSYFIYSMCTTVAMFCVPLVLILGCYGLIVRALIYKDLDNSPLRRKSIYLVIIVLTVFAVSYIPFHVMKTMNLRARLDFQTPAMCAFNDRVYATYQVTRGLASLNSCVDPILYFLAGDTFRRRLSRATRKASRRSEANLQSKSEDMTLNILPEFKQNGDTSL
Sequence of P2Y purinoceptor 4 (Homo sapiens) (P51582 whole entry): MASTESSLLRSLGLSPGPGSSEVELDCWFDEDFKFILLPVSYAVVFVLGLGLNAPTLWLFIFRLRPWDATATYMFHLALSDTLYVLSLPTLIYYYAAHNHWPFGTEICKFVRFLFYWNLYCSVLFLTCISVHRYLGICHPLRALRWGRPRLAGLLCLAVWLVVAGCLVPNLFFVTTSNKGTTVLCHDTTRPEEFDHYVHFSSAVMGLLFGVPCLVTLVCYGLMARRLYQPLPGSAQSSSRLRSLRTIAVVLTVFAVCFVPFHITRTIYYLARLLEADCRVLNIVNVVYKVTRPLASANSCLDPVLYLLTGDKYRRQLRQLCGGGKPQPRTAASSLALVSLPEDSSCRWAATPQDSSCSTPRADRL

Regarding `CCNC(=O)Nc1ncnc2c1ncn2[C@@H]1O[C@H](COP(=O)(O)O)C2OC(/C=C/c3ccccc3)OC21` (single isomer, unassigned), the outcome (at P2Y purinoceptor 6; in assay [1]; at P2Y purinoceptor 1; at P2Y purinoceptor 2 [2]) was inactive.
For the compound `O=C(Nc1ccc(F)cc1)Nc1ccn([C@@H]2O[C@H](COP(=O)(O)O)C(O)C2O)c(=O)n1` (single isomer, unassigned), the outcome in assay [3] was inactive.
For the compound `CCNC(=O)Nc1ncnc2c1ncn2[C@@H]1O[C@H](COP(=O)(O)O)[C@H]2OC(Cc3ccccc3)O[C@H]21` (some centres not stated), the result (at P2Y purinoceptor 6; in assay [1]; on P2Y purinoceptor 1; at P2Y purinoceptor 2 [2]) was inactive.
Consider `O=C(Nc1ccc(F)cc1)Nc1ccn([C@@H]2O[C@H](COP(=O)(O)OP(=O)(O)OP(=O)(O)OP(=O)(O)OC[C@@H]3O[C@H](n4ccc(=O)[nH]c4=O)[C@@H](O)[C@H]3O)[C@@H](O)[C@H]2O)c(=O)n1`, for which the outcome in assay [3] was inactive. The EC50 at P2Y purinoceptor 2 [4] was 2420 nM. For the same compound, the Activity at P2Y purinoceptor 1 is above 5%.
Turning to `O=c1ccn([C@@H]2O[C@H](COP(=O)(O)OP(=O)(O)OP(=O)(O)OP(=O)(O)OC[C@@H]3O[C@H](n4ccc(=O)[nH]c4=O)[C@@H](O)[C@H]3O)[C@@H]3OC(Cc4ccccc4)O[C@H]32)c(=O)[nH]1` (some centres not stated), the Activity on P2Y purinoceptor 6 is above 5%. In addition, the EC50 on P2Y purinoceptor 2 [4] is 94 nM. The result at P2Y purinoceptor 1 was inactive.
With `Nc1ncnc2c1ncn2[C@@H]1O[C@H](COP(=O)(O)O)[C@H]2OC(C#Cc3ccccc3)O[C@H]21` (some centres not stated), the outcome (on P2Y purinoceptor 6; in assay [1]; on P2Y purinoceptor 1; at P2Y purinoceptor 2 [2]) was inactive.
Take `CCNC(=O)Nc1ncnc2c1ncn2[C@@H]1O[C@H](COP(=O)(O)O)[C@H]2OC(c3ccccc3)O[C@H]21` (some centres not stated): the result (on P2Y purinoceptor 6; in assay [1]; on P2Y purinoceptor 1; at P2Y purinoceptor 2 [2]) was inactive.
Regarding `O=C(Nc1ccccc1)Nc1ncnc2c1ncn2[C@@H]1O[C@H](COP(=O)(O)OP(=O)(O)O)[C@H]2O[C@@H](Cc3ccccc3)O[C@H]21`, the Activity at P2Y purinoceptor 6 and at P2Y purinoceptor 1 was above 5% throughout. For the same compound, the concentration for a half-maximal effect (EC50) on P2Y purinoceptor 2 [4] was 13900 nM.
Take `CNc1ccccc1C(=O)O[C@H]1[C@@H](O)[C@H](n2ccc(=O)[nH]c2=O)O[C@@H]1COP(=O)(O)OP(=O)(O)OP(=O)(O)OP(=O)(O)OC[C@@H]1O[C@H](n2ccc(=O)[nH]c2=O)[C@@H](OC(=O)c2ccccc2NC)[C@H]1O`: the Activity on P2Y purinoceptor 6 is above 5%. For the same compound, the EC50 at P2Y purinoceptor 2 [4] is 5470 nM. The result on P2Y purinoceptor 1 was inactive.
For `O=c1ccn([C@@H]2O[C@H](COP(=O)(O)OP(=O)(O)OP(=O)(O)OP(=O)(O)OC[C@@H]3O[C@H](n4ccc(=O)[nH]c4=O)[C@H]4OC(c5ccccc5)O[C@H]43)[C@H]3OC(c4ccccc4)O[C@H]32)c(=O)[nH]1` (some centres not stated) the same measures were “inactive”, 3070 nM and “inactive”.
On to `CCCC1O[C@@H]2[C@@H](O1)[C@@H](COP(=O)(O)OP(=O)(O)OP(=O)(O)OP(=O)(O)OC[C@@H]1O[C@H](n3ccc(=O)[nH]c3=O)[C@H]3OC(CCC)O[C@H]31)O[C@H]2n1ccc(=O)[nH]c1=O` (some centres not stated), for which the Activity at P2Y purinoceptor 6 and on P2Y purinoceptor 2 [2] was above 5% each time. In addition, the inhibition in assay [3] worked out at 60%. Moreover, the outcome on P2Y purinoceptor 1 was inactive.
Turning to `Nc1ccn([C@@H]2O[C@H](COP(=O)(O)OP(=O)(O)OP(=O)(O)OP(=O)(O)OC[C@@H]3O[C@H](n4ccc(=O)[nH]c4=O)[C@@H](O)[C@H]3O)[C@@H](O)[C@H]2O)c(=O)n1`, the Activity at P2Y purinoceptor 6 and at P2Y purinoceptor 1 was above 5% in each case. For the same compound, in assay [3], the outcome was inactive. For the same compound, the EC50 at P2Y purinoceptor 2 [4] amounted to 44 nM.
Turning to `Nc1ncnc2c1ncn2[C@@H]1O[C@H](COP(=O)(O)OP(=O)(O)OP(=O)(O)O)[C@@H](O)[C@H]1O`, the inhibition in assay [3] was determined as 63%.
As for `Nc1ccn([C@@H]2O[C@H](COP(=O)(O)OP(=O)(O)OP(=O)(O)OP(=O)(O)OC[C@@H]3O[C@H](n4ccc(=O)[nH]c4=O)[C@@H](O)[C@H]3O)[C@H]3OC(Cc4ccccc4)O[C@H]32)c(=O)n1` (some centres not stated), the outcome at P2Y purinoceptor 6 and at P2Y purinoceptor 1 was inactive. The inhibition in assay [3] was found to be 46%. In addition, the EC50 at P2Y purinoceptor 2 [4] was determined as 545 nM.
`Nc1ncnc2c1ncn2[C@@H]1O[C@H](COP(=O)(O)OP(=O)(O)OP(=O)(O)OP(=O)(O)OC[C@@H]2O[C@H](n3cnc4c(N)ncnc43)[C@@H](O)[C@H]2O)[C@H]2OC(Cc3ccccc3)O[C@H]21` (some centres not stated): the outcome at P2Y purinoceptor 6 and at P2Y purinoceptor 1 was inactive. On P2Y purinoceptor 2 [4], the EC50 came out at 52 nM.
In the case of `Nc1ccn([C@@H]2O[C@H](COP(=O)(O)OP(=O)(O)OP(=O)(O)OP(=O)(O)OC[C@@H]3O[C@H](n4ccc(=O)[nH]c4=O)[C@H]4OC(Cc5ccccc5)O[C@H]43)[C@@H](O)[C@H]2O)c(=O)n1` (some centres not stated), the result on P2Y purinoceptor 6, at P2Y purinoceptor 1 and on P2Y purinoceptor 2 [2] was inactive. Moreover, the inhibition in assay [3] came out at 46%.
In the case of `O=C(O[C@@H]1[C@H](OC(=O)c2ccccc2)[C@@H](n2ccc(=O)[nH]c2=O)O[C@H]1COP(=O)(O)OP(=O)(O)OP(=O)(O)OP(=O)(O)OC[C@H]1O[C@@H](n2ccc(=O)[nH]c2=O)[C@H](OC(=O)c2ccccc2)[C@@H]1OC(=O)c1ccccc1)c1ccccc1`, the outcome at P2Y purinoceptor 6, on P2Y purinoceptor 1 and on P2Y purinoceptor 2 [2] was inactive. The inhibition in assay [3] came to 52%.
Turning to `CCCCCCCC1O[C@@H]2[C@H](O1)[C@@H](COP(=O)(O)OP(=O)(O)OP(=O)(O)OP(=O)(O)OC[C@@H]1O[C@H](n3ccc(=O)[nH]c3=O)[C@@H](O)[C@H]1O)O[C@H]2n1ccc(=O)[nH]c1=O` (some centres not stated), on P2Y purinoceptor 6, the Activity is above 5%. In addition, the EC50 on P2Y purinoceptor 2 [4] stood at 147 nM. Moreover, at P2Y purinoceptor 1, the outcome was inactive.
In the case of `O=c1ccn([C@@H]2O[C@H](COP(=O)(O)OP(=O)(O)OP(=O)(O)OP(=O)(O)OC[C@@H]3O[C@H](n4ccc(=O)[nH]c4=O)[C@@H](O)[C@H]3O)[C@@H]3OC(c4ccccc4)O[C@H]32)c(=O)[nH]1` (some centres not stated), at P2Y purinoceptor 6, the Activity is above 5%. Also, the EC50 at P2Y purinoceptor 2 [4] was 192 nM. For the same compound, the outcome at P2Y purinoceptor 1 was inactive.
Regarding `Nc1ccn([C@@H]2O[C@H](COP(=O)(O)O)[C@H]3O[C@@H](Cc4ccccc4)O[C@H]32)c(=O)n1`, the outcome (at P2Y purinoceptor 6; in assay [3]; on P2Y purinoceptor 1; on P2Y purinoceptor 2 [2]) was inactive.
In the case of `CNc1ccccc1C(=O)O[C@H]1[C@@H](O)[C@H](COP(=O)(O)OP(=O)(O)OP(=O)(O)OP(=O)(O)OC[C@H]2O[C@@H](n3ccc(=O)[nH]c3=O)[C@H](O)[C@@H]2O)O[C@@H]1n1ccc(=O)[nH]c1=O`, the Activity at P2Y purinoceptor 6 is above 5%. In addition, in assay [3], the inhibition was determined as 46%. The EC50 on P2Y purinoceptor 2 [4] turned out to be 130 nM. Further, the outcome on P2Y purinoceptor 1 was inactive.
As to `O=c1ccn([C@@H]2O[C@H](COP(=O)(O)OP(=O)(O)OP(=O)(O)OP(=O)(O)OC[C@@H]3O[C@H](n4ccc(=O)[nH]c4=O)[C@@H](O)[C@H]3O)[C@H]3OC(/C=C/c4ccccc4)O[C@H]32)c(=O)[nH]1` (stereo in doubt; 24), at P2Y purinoceptor 2 [4], the EC50 is 155 nM. Moreover, the outcome on P2Y purinoceptor 1 was inactive.
